Compounds with a hit are over-represented: about 2% of the library has one in this group of screens.
ABCB6 inh 2 = blocks the human ABCB6 transporter. AID 602162. 360,000 compounds, 0.19% hits. K562-ABCB6 porphyrin accumulation, flow cytometry, 1 h; hits give low values. fluorescence ratio to DMSO, % at 10 µM;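 active = fluorescence ratio to DMSO below 75%, the collection mean minus 3 SD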;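 also: signal is porphyrin accumulated inside mitochondria; 100% equals median channel fluorescence of DMSO control wells; lower ratio means ABCB6 inhibition with less porphyrin fluorescence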
DAGLB inhibitor = diacylglycerol lipase beta (human) inhibition | Q8NCG7 | 340,000 compounds, 0.059% hits | HEK293T DAGLB membrane lysate, EnzChek fluorogenic substrate | inhibition, % at 5.17 µM | AID 504411; in the data active = inhibition above about 34%;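 also: 0% = enzyme with vehicle and 100% = wells lacking enzyme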
MT1-MMP act inh = blocks activation of human MT1-MMP. HT1080 RFP-PRO-GFP cells, GFP/RFP ratio fluorescence, overnight; percent of plate control window, DMSO zero. P50281. GFP/RFP ratio change, % at 20 µM. 360,000 compounds, 0.061% hits;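 active = GFP/RFP ratio change of at least 30% with cell ATP level not reduced by more than half and red fluorescence within 50% of control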
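Read-out: GFP/RFP fluorescence ratio; Test system: RFP-PRO-GFP reporter HT1080 cells; Compound dosing: single-point 20 µM compound, 1% DMSO; Times: overnight compound exposure at 37 °C.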
VLA-4 inh = inhibition in a human VLA-4 binding assay | P13612 | VLA-4 expressing cells, ligand binding flow cytometry | inhibition, % (about 7 µM as worked out from the volumes in the protocol) | 330,000 compounds, 0.2% hits; in the data active = inhibition above about 50%
Granule exo inh = blocks lytic granule exocytosis. TALL-104 LAMP-1 surface exposure, flow cytometry; cells stimulated with thapsigargin and PMA. inhibition, % at 10 µM. 360,000 compounds, 0.66% hits. AID 651702;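 active = inhibition above about 55%, limit read from the data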
FGF22 binding = shifts melting point of recombinant human FGF22. activity (Tm shift, normalised), % at 9.99 µM. recombinant FGF22 thermal shift, SYPRO orange fluorescence; percent of sucrose octasulfate shift, DMSO zero. Q9HCT0. 340,000 compounds, 1.5% hits. AID 651658;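 active = mean Tm shift, scaled 0 neutral to 100 positive control, at about 1.3% or above, every replicate too, limit read from the data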
Target sequence (Q9HCT0 whole entry, looked up): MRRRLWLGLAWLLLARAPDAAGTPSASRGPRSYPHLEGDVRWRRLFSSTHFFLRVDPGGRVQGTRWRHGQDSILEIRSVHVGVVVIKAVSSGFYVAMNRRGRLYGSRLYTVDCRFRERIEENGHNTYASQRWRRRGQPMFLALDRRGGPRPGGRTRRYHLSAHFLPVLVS
* = called active by the depositor; i = inactive; . = no result shown.

SMILES	ABCB6 inh 2	DAGLB inhibitor	MT1-MMP act inh	VLA-4 inh	Granule exo inh	FGF22 binding
Fc1ccccc1N1CCN(C2CCCN(Cc3cccc(C(F)(F)F)c3)C2)CC1 (centres undefined)	96	-6	1	0	1	0
COc1ccc(N(CC(=O)Nc2ccc(F)cc2)S(=O)(=O)c2ccccc2[N+](=O)[O-])c(OC)c1	102	1	-3	-3	8	43*
COc1ccc(S(=O)(=O)N(C)C[C@H]2OCCCC[C@@H](C)Oc3ccc(NC(=O)CCCN(C)C)cc3C(=O)N([C@@H](C)CO)C[C@@H]2C)cc1	.	.	.	.	.	-1
CCOC(=O)Cc1csc(NC(=O)CCSc2ccccc2)n1	98	-2	-5	-1	18	2.5*
Cc1cc(C)n2nc(SC(C)C(=O)N3CC(C)OC(C)C3)nc2n1 (centres undefined)	101	0	-3	-3	-7	43*
CCN1/C(=C/c2ccc3cc(C)ccc3[n+]2CC)Sc2cc(C)c(C)cc21	i	-1	-25	.	57*	0
CC1(C)CC(=O)C2=C(C1)Oc1ncn(CCCn3ccnc3)c(=N)c1C2c1ccccc1 (centres undefined)	99	-2	3	-10	-2	.
CCOc1cc(C(=O)Nc2cccc(C(C)=O)c2)ccc1OCC(=O)N1CCCCC1	97	-1	-4	-3	-1	44*
CC1CC2C3CCC4=CC(=O)C=CC4(C)C3(F)C(O)CC2(C)C1(O)C(=O)CO (centres undefined)	105	1	-4	5	3	0
O=C1C=C(c2ccccc2Oc2ccccc2)C[C@@H](c2ccc(F)cc2)C1	94	-7	-3	.	2	43*
Cc1noc(C)c1S(=O)(=O)N(C)C[C@H]1Oc2ccc(NS(=O)(=O)c3ccc(Cl)cc3)cc2CC(=O)N([C@@H](C)CO)C[C@H]1C	.	.	.	.	.	0
Cc1nn(C)c(Cl)c1C(=O)NCC(=O)Nc1ccc(C(C)C)cc1	99	-5	5	8	3	44*
CNC[C@@H]1OCCCC[C@@H](C)Oc2ccc(NS(=O)(=O)c3ccc(C)cc3)cc2C(=O)N([C@H](C)CO)C[C@H]1C	.	.	.	.	.	-1
O=C(O)CCCN1C(=O)/C(=C\c2ccc(-c3nc4ccccc4s3)o2)SC1=S	101	1	-20	-4	76*	0
CCO/C(=C/c1sc2ccc(OC)cc2[n+]1CCCS(=O)(=O)[O-])CC	98	1	11	-3	-1	.
CN1C(=O)c2cc(NC(=O)c3cccc(F)c3)ccc2OC[C@H]2O[C@H](CC(=O)N3CCc4ccccc4C3)CC[C@H]21	.	.	.	.	.	0
O=C(C[C@@H]1C=C[C@H](NC(=O)c2ccc3c(c2)OCO3)[C@@H](CO)O1)NCc1ccc(Cl)cc1	.	.	.	.	.	-1
O=[N+]([O-])c1cccc(COc2cccc(CN3CCCCC3)c2)c1	96	-8	0	.	-4	43*
CN(C)c1ccc(/C=C/c2ccc3ccccc3[n+]2C)cc1	494	14	87	i	6	.
CC1CN(S(=O)(=O)c2ccc(CN3C(=O)c4cccnc4C3=O)cc2)c2ccccc2O1 (centres undefined)	97	3	2	-1	0	0
Cc1ccc(C(C)(C)C)c(OCCCn2ccnc2)c1	98	-1	-6	3	-2	0
CCC1(C)Cc2ccccc2C(=O)N1 (centres undefined)	99	0	-4	15	-8	0
O=C(CN1CCN(Cc2ccc(Cl)cc2)CC1)N/N=C/C=C/c1ccccc1[N+](=O)[O-]	98	2	0	18	-2	0
COc1ccc2c(c1OC)CN(C)CCc1cc3c(cc1C(=O)C2)OCO3	102	1	3	-1	2	43*
Cc1nn(C)c(C(=O)Sc2ccccc2)c1[N+](=O)[O-]	106	0	3	20	-4	0
SMILES	ABCB6 inh 2	DAGLB inhibitor	MT1-MMP act inh	VLA-4 inh	Granule exo inh	FGF22 binding
Cc1ccc(OCC(=O)N2CCN(S(C)(=O)=O)CC2)cc1	98	-1	3	9	1	0
O=[N+]([O-])c1ccc(-c2nc3ccc([N+](=O)[O-])cc3[nH]2)cc1	94	2	2	10	-1	.
Cc1nccn1-c1ccc(C(F)(F)F)cc1[N+](=O)[O-]	93	-2	1	9	1	43*
COc1cc(NC(=O)c2cccc(C)c2)c(OC)cc1NC(=O)CN1CCCCC1	94	-3	-2	5	3	43*
CCc1ccc(-n2c(=S)sc3c(=O)[nH]c(SCC(=O)NC4CCCCC4)nc32)cc1	100	6	17	.	2	44*
CCCNC(=O)N1CC2(C1)[C@H](c1ccccc1)[C@H](CO)N2Cc1cccc(Cl)c1	.	.	.	.	.	1
Cn1c(N)c(C(=O)COC(=O)C2CCCC2)c(=O)n(C)c1=O	99	-2	0	4	1	43*
CC1=[N+](C)N(c2ccccc2)C(=O)C1N=Cc1ccccc1Cl (centres undefined)	99	-1	-1	2	3	0
N/C(=N\OC(=O)CCCOc1ccccc1)c1ccc([N+](=O)[O-])cc1	101	-2	2	8	-1	43*
CCC(=O)Nc1ccc2c(c1)C(=O)N(C)C[C@@H](OC)[C@@H](C)CN(Cc1ccccn1)[C@@H](C)CO2	.	.	.	.	.	0
Cc1ccc(/C=C/C(=O)N2CC(=O)Nc3ccccc32)o1	96	4	-2	-3	2	44*
COc1ccc(NC(=O)Nc2ccc3c(c2)C(=O)N([C@H](C)CO)C[C@H](C)[C@@H](CN(C)S(=O)(=O)c2cn(C)cn2)OCCCC[C@@H](C)O3)cc1	.	.	.	.	.	0
NS(=O)(=O)c1cccc(NC(=O)COC(=O)Cc2ccc(S(=O)(=O)N3CCCCC3)s2)c1	98	1	-1	2	0	43*
CCc1ccc(Nc2ccc(C(N)=O)cc2[N+](=O)[O-])cc1	104	14	5	11	18	44*
Cc1ccc2c(c1)c1ccc3c(c1n2C)C(=O)C=CC3=O	100	9	-8	.	3	0
Cc1ccc(S(=O)(=O)N(C)c2ccc3ccccc3c2)cc1	100	-11	0	35	17	44*
COc1cccc(NC(=O)N(C)C[C@H]2Oc3cc(-c4ccccc4F)ccc3S(=O)(=O)N([C@@H](C)CO)C[C@@H]2C)c1	.	.	.	.	.	0
COc1cccc(NC(=O)N[C@@H]2CC[C@@H](CC(=O)N3CCCCC3)O[C@@H]2CO)c1	.	.	.	.	.	0
Cc1ccc(-c2cn(S(=O)(=O)c3ccc(C)cc3)nc2N)cc1	93	-5	-4	3	3	.
O=S(=O)(c1ccccc1)N1CCCCN2[C@H](CO)[C@H](c3ccc(-c4ccccc4)cc3)[C@H]2C1	.	.	.	.	.	0
